The text below walks through data of ChEMBL document CHEMBL3992496, “Oligonucleotide transition state analogues of saporin L3” (Eur J Med Chem, 2017).

Assay [1] can be described thus: Competitive inhibition of Saponaria officinalis saporin L3 expressed in yeast using RNA A10 as substrate preincubated for 10 mins followed substrate addition by luciferase assay.
Assay [2] in a line: Competitive inhibition of Saponaria officinalis saporin L1 using RNA A10 as substrate preincubated for 10 mins followed substrate addition by continuous luciferase assay.
Assay [3] can be described thus: Inhibition of yeast expressing Saponaria officinalis saporin L3 A14C mutant-mediated suppression of luciferase mRNA translation in rabbit reticulocyte extract preincubated with protein for 10 mins followed by addition of rabbit reticulocyte translation system for 90 mins by luciferase assay. In short, it runs like this:
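Rabbit reticulocyte lysate translation of luciferase-encoding mRNA. 10 nM SAP A14C preincubated 10 min with increasing inhibitor in pH 7.4 buffer, then added to translation mix, 30 °C, 90 min. Luciferase luminescence read. Control contained top inhibitor concentration without enzyme. Percent translation vs log inhibitor fit to dose-response curve for EC50.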

Assay [4] in a line: Competitive inhibition of Saponaria officinalis saporin L3 A14C mutant expressed in yeast using yeast tRNA as substrate. In short, it runs like this: (§1)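 Saporin L3 A14C, secreted from yeast and purified. Substrate held fixed: isolated rabbit 80S ribosomes (100 nM) or yeast tRNA (1.0 mg/mL). Inhibitor preincubated with enzyme 10 min for slow-onset binding before substrate, then adenine release read by coupled luciferase method. Ki* taken from competitive inhibition fit.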

The nature of assay [5]: Competitive inhibition of Saponaria officinalis saporin L3 expressed in yeast using rabbit rRNA as substrate. In short, it runs like this:
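Saporin L3 secreted from yeast cultures and purified to near-homogeneity. Substrate was isolated rabbit 80S ribosomes purified in-house, fixed at 100 nM, with concentration from A260. Inhibitor at varying concentrations was preincubated with enzyme for 10 min. K_i* was taken as slow-onset competitive inhibition.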

Assay [6] in a line: Competitive inhibition of Saponaria officinalis saporin L3 expressed in yeast using yeast tRNA as substrate.
Assay [7] is described as follows: Competitive inhibition of Saponaria officinalis saporin L3 A14C mutant expressed in yeast using rabbit rRNA as substrate. The method, boiled down:
as §1

The term Ki denotes a measure of affinity in units of concentration, obtained from inhibition or displacement. Higher therefore signals a looser hold on the target. Take `CO[C@@H]1[C@H](OP(=O)(O)OC[C@H]2CN(Cc3c[nH]c4c(N)ncnc34)C[C@@H]2OP(=O)(O)OC[C@H]2O[C@@H](n3cnc4c(=O)[nH]c(N)nc43)[C@H](OC)[C@@H]2OP(=O)(O)OCCCO)[C@@H](CO)O[C@H]1n1cnc2c(=O)[nH]c(N)nc21`: in assay [1], the Ki worked out at 10.5 nM. In assay [1], `CO[C@@H]1[C@H](O)[C@@H](COP(=O)(O)O[C@H]2[C@@H](OC)[C@H](n3cnc4c(=O)[nH]c(N)nc43)O[C@@H]2COP(=O)(O)O[C@H]2CN(Cc3c[nH]c4c(N)ncnc34)C[C@@H]2COP(=O)(O)OC2[C@@H](OC)[C@H](n3cnc4c(=O)[nH]c(N)nc43)O[C@@H]2CO)O[C@H]1n1cnc2c(N)ncnc21` (stereo partly drawn) yielded a Ki of 6.1 nM. In assay [1], `CO[C@@H]1[C@H](OP(=O)(O)OC[C@H]2CN(Cc3c[nH]c4c(N)ncnc34)C[C@@H]2OP(=O)(O)OCCCO)[C@@H](COP(=O)(O)OCCCO)O[C@H]1n1cnc2c(=O)[nH]c(N)nc21` displayed a Ki of 188 nM.

Compound `CO[C@@H]1[C@H](OP(=O)(O)OCCCO)[C@@H](COP(=O)(O)O[C@H]2CN(CCc3c[nH]c4c(N)ncnc34)C[C@@H]2COP(=O)(O)OCCCO)O[C@H]1n1cnc2c(=O)[nH]c(N)nc21` had a Ki in assay [1] of 12.4 nM. Turning to `CO[C@@H]1[C@H](O)[C@@H](COP(=O)(O)O[C@H]2CN(Cc3c[nH]c4c(N)ncnc34)C[C@@H]2CO)O[C@H]1n1cnc2c(=O)[nH]c(N)nc21`, the Ki in assay [1] stood at 21300 nM.

Compound `CO[C@@H]1[C@H](OP(=O)(O)OCCCO)[C@@H](COP(=O)(O)OCC(COP(=O)(O)OCCCO)NCc2c[nH]c3c(N)ncnc23)O[C@H]1n1cnc2c(=O)[nH]c(N)nc21` (stereo partly drawn) returned a Ki in assay [2] of 43.2 nM. On to `CO[C@@H]1[C@H](O)[C@@H](COP(=O)(O)O[C@H]2CN(Cc3c[nH]c4c(N)ncnc34)C[C@@H]2COP(=O)(O)OCCCO)O[C@H]1n1cnc2c(=O)[nH]c(N)nc21`, for which affinity in assay [1] was put at a Ki of 19.3 nM. A word on the IC50: it is the concentration at which inhibition is half-maximal. Regarding `CO[C@@H]1[C@H](OP(=O)(O)OCCCO)[C@@H](COP(=O)(O)O[C@H]2CN(Cc3c[nH]c4c(N)ncnc34)C[C@@H]2COP(=O)(O)OCCCO)O[C@H]1n1cnc2c(=O)[nH]c(N)nc21`, the inhibition constant Ki in assay [1] is 3.3 nM; in assay [4], 8.4 nM; in assay [5], 6.7 nM; in assay [6], 9.9 nM; in assay [7] it was 5.4 nM. Half-maximal inhibition in assay [3] (IC50) required 13 nM. In assay [1], `CO[C@@H]1[C@H](OP(=O)(O)OC[C@H]2O[C@@H](n3cnc4c(=O)[nH]c(N)nc43)[C@H](OC)[C@@H]2OP(=O)(O)OC[C@H]2CN(Cc3c[nH]c4c(N)ncnc34)C[C@@H]2OP(=O)(O)OCCCO)[C@@H](CO)O[C@H]1n1cnc2c(=O)[nH]c(N)nc21` returned a Ki of 212 nM.

Consider `CO[C@@H]1[C@H](OP(=O)(O)OCCCO)[C@@H](COP(=O)(O)O[C@H]2CN(Cc3c[nH]c4c(N)ncnc34)C[C@@H]2CO)O[C@H]1n1cnc2c(=O)[nH]c(N)nc21`, for which the affinity in assay [1], expressed as Ki, was 10700 nM. In assay [1], `CO[C@@H]1[C@H](O)[C@@H](COP(=O)(O)O[C@H]2CN(Cc3c[nH]c4c(N)ncnc34)C[C@@H]2COP(=O)(O)OC2[C@@H](OC)[C@H](n3cnc4c(=O)[nH]c(N)nc43)O[C@@H]2CO)O[C@H]1n1cnc2c(=O)[nH]c(N)nc21` (stereo partly drawn) registered a Ki of 33 nM.

`CO[C@@H]1[C@H](OP(=O)(O)OC[C@H]2CN(Cc3c[nH]c4c(N)ncnc34)C[C@@H]2OP(=O)(O)OC[C@H]2O[C@@H](n3cnc4c(=O)[nH]c(N)nc43)[C@H](OC)[C@@H]2OP(=O)(O)OCCCO)[C@@H](COP(=O)(O)OCCCO)O[C@H]1n1cnc2c(=O)[nH]c(N)nc21` had a Ki in assay [1] of 7.4 nM. Consider `CO[C@@H]1[C@H](OP(=O)(O)OCCCO)[C@@H](COP(=O)(O)OCC(CNCc2c[nH]c3c(N)ncnc23)COP(=O)(O)OCCCO)O[C@H]1n1cnc2c(=O)[nH]c(N)nc21` (mixture of isomers), for which affinity in assay [1] was put at a Ki of 26.8 nM.
